From ChEMBL document CHEMBL1157573, “BRAF inhibitors based on an imidazo[4,5]pyridin-2-one scaffold and a meta substituted middle ring” (J Med Chem, 2010)

Tests used:
[1] = target: T1, Serine/threonine-protein kinase B-raf (Homo sapiens, UniProt P15056, V600E); test: Inhibition of BRAF V600E mutant-mediated ERK phosphorylation in human WM266.4 cells; type: cell-based
[2] = target: T1, Serine/threonine-protein kinase B-raf; test: Inhibition of human BRAF V600E mutant expressed in Sf9 cells
[3] = Antiproliferative activity against human WM266.4 cells after 6 days by SRB assay; type: functional; conditions: WM 266-4, 144 h
How it was run: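 SRB cell proliferation assay on WM266.4 melanoma cells, which carry mutant BRAF. Growth inhibition is reported as GI50.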

T1 sequence (P15056 2-766 V600E limits assumed): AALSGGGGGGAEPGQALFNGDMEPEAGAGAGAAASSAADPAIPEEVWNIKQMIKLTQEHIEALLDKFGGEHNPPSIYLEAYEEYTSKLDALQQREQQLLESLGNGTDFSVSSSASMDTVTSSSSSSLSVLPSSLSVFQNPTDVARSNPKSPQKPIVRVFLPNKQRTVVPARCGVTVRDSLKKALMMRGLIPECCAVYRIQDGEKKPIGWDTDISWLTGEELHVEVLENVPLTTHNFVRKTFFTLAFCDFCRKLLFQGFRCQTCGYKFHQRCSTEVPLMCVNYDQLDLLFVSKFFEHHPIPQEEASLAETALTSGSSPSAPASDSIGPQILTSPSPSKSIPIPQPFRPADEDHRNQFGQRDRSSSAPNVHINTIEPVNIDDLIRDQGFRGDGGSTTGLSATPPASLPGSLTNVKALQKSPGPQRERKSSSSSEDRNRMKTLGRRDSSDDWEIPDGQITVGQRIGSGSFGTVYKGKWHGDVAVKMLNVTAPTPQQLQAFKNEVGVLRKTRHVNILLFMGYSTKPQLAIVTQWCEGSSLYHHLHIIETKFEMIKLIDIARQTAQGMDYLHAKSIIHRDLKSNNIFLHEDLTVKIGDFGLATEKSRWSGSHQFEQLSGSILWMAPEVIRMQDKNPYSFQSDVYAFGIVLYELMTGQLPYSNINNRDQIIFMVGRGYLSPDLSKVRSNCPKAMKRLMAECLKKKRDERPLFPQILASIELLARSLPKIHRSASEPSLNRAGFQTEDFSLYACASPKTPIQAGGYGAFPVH

Row | IC50 [1] [µM] | IC50 [2] [µM] | Structure (SMILES) | GI50 [3] [µM]
1 | > 100 | 0.34 | COc1ccc(NC(=O)c2cccc(OC(F)(F)F)c2)cc1Oc1ccnc2[nH]c(=O)[nH]c12 | –
2 | 16.6 | 0.064 | COc1cc(NC(=O)c2cccc(OC(F)(F)F)c2)cc(Oc2ccnc3[nH]c(=O)[nH]c23)c1 | –
3 | – | 0.023 | O=C(Nc1ccc(Oc2ccnc3[nH]c(=O)[nH]c23)cc1)Nc1ccc(Cl)c(C(F)(F)F)c1 | –
4 | > 100 | 25.2 | O=C(Nc1cccc(Oc2ccnc3[nH]c(=O)[nH]c23)c1)c1ccccc1 | 1.54
5 | – | > 100 | O=C(Nc1ccc(Oc2ccnc3[nH]c(=O)[nH]c23)cc1)c1cc(F)cc(N2CCOCC2)c1 | –
6 | 50.2 | 2.75 | O=C(Nc1cccc(F)c1)Nc1cccc(Oc2ccnc3[nH]c(=O)[nH]c23)c1 | 3.3
7 | 39 | 1.12 | O=C(Nc1cccc(Oc2ccnc3[nH]c(=O)[nH]c23)c1)Nc1ccc(F)c(F)c1 | 3.7
8 | > 100 | 0.77 | O=C(Nc1cc(Oc2ccnc3[nH]c(=O)[nH]c23)c(Cl)cc1Cl)c1cccc(OC(F)(F)F)c1 | 1.2
9 | – | 14 | O=C(Nc1ccc(Oc2ccnc3[nH]c(=O)[nH]c23)cc1)c1ccc(Br)cc1 | –
10 | > 100 | 68 | O=C(Nc1cccc(Oc2ccnc3[nH]c(=O)[nH]c23)c1)c1ccc(Cl)cc1 | 9.1
11 | 21.1 | 0.062 | O=C(Nc1cccc(Oc2ccnc3[nH]c(=O)[nH]c23)c1)c1cc(F)cc(N2CCOCC2)c1 | 25.1
12 | > 100 | > 10 | Cc1ccc(NC(=O)c2cccc(OC(F)(F)F)c2)cc1Oc1ccnc2[nH]c(=O)[nH]c12 | 38
13 | 66 | 6.8 | O=c1[nH]c2nccc(Oc3cccc(NS(=O)(=O)c4ccc(Cl)c(C(F)(F)F)c4)c3)c2[nH]1 | 40
14 | > 100 | 0.73 | O=C(Nc1cccc(Oc2ccnc3[nH]c(=O)[nH]c23)c1)c1ccc(C(F)(F)F)cc1 | –
15 | 14.6 | 0.071 | O=C(Nc1cccc(Oc2ccnc3[nH]c(=O)[nH]c23)c1)c1cc(Cl)cc(OC(F)(F)F)c1 | 6.5
16 | 38 | > 100 | O=C(Nc1cccc(Oc2ccnc3[nH]c(=O)[nH]c23)c1)c1cnn(-c2ccccc2)c1C(F)(F)F | 3.3
17 | 13.7 | 0.274 | CC(C)(C)c1cc(C(=O)Nc2cccc(Oc3ccnc4[nH]c(=O)[nH]c34)c2)n(-c2ccccc2)n1 | 3.1
18 | 13.7 | 0.087 | CC(C)c1cc(C(=O)Nc2cccc(Oc3ccnc4[nH]c(=O)[nH]c34)c2)n(-c2ccccc2)n1 | 5.7
19 | 1.96 | 0.123 | CC(C)(C)c1cc(NC(=O)Nc2cccc(Oc3ccnc4[nH]c(=O)[nH]c34)c2)n(-c2ccc(F)cc2)n1 | –
20 | > 100 | > 100 | O=C(Nc1cccc(Oc2ccnc3[nH]c(=O)[nH]c23)c1)c1cccc2c1OCCCO2 | 48
21 | 66 | 22 | O=C(Nc1cccc(Oc2ccnc3[nH]c(=O)[nH]c23)c1)c1ccc2sccc2c1 | 1.5
22 | > 100 | 93 | O=C(Nc1cccc(Oc2ccnc3[nH]c(=O)[nH]c23)c1)c1ccnc(Cl)c1 | 25

Row | IC50 [1] [µM] | IC50 [2] [µM] | Structure (SMILES) | GI50 [3] [µM]
23 | 2.05 | 0.59 | Cc1ccc(-n2nc(C(C)(C)C)cc2NC(=O)c2cccc(Oc3ccnc4[nH]c(=O)[nH]c34)c2)cc1 | –
24 | 14.8 | 0.5 | Cc1ccc(-n2nc(C(F)(F)F)cc2NC(=O)c2cccc(Oc3ccnc4[nH]c(=O)[nH]c34)c2)cc1 | 32
25 | > 100 | > 100 | O=C(Nc1cccc(Oc2ccnc3[nH]c(=O)[nH]c23)c1)c1cccc2c1OCCO2 | 40
26 | 35.8 | 79 | O=C(Nc1cccc(Oc2ccnc3[nH]c(=O)[nH]c23)c1)c1ccccc1OC(F)(F)F | 1.3
27 | 27.7 | 0.049 | O=C(Nc1cccc(Oc2ccnc3[nH]c(=O)[nH]c23)c1)c1ccc(F)c(OC(F)(F)F)c1 | 7.4
28 | 57 | 15.4 | O=c1[nH]c2nccc(Oc3cccc(NS(=O)(=O)c4cccc(C(F)(F)F)c4)c3)c2[nH]1 | 0.83
29 | – | > 100 | O=c1[nH]c2nccc(Oc3ccc(NS(=O)(=O)c4cccc(C(F)(F)F)c4)cc3)c2[nH]1 | –
30 | 79 | > 100 | Cc1cc(C(=O)Nc2cccc(Oc3ccnc4[nH]c(=O)[nH]c34)c2)n(C)n1 | –
31 | > 100 | 87 | O=C(Cc1ccccc1)Nc1cccc(Oc2ccnc3[nH]c(=O)[nH]c23)c1 | –
32 | > 100 | 94 | O=C(CCc1ccccc1)Nc1cccc(Oc2ccnc3[nH]c(=O)[nH]c23)c1 | 30.9
33 | 42 | > 100 | CN(C)c1cccc(C(=O)Nc2cccc(Oc3ccnc4[nH]c(=O)[nH]c34)c2)c1 | –
34 | 92 | > 100 | O=C(Nc1cccc(Oc2ccnc3[nH]c(=O)[nH]c23)c1)c1ccnn1-c1ccccc1 | 15.6
35 | > 100 | > 10 | Cc1c(NC(=O)c2cccc(OC(F)(F)F)c2)cccc1Oc1ccnc2[nH]c(=O)[nH]c12 | –
36 | > 100 | 0.115 | O=C(Nc1cccc(Oc2ccnc3[nH]c(=O)[nH]c23)c1)c1cccc(N2CCCC2)c1 | > 10
37 | 8.2 | 0.09 | O=C(Nc1ccc(Cl)c(C(F)(F)F)c1)c1cccc(Oc2ccnc3[nH]c(=O)[nH]c23)c1 | 7.3
38 | 35 | 4.7 | O=C(Nc1cc(C(F)(F)F)ccc1F)c1cccc(Oc2ccnc3[nH]c(=O)[nH]c23)c1 | 31
39 | 8 | 0.24 | O=C(Nc1cccc(OC(F)(F)C(F)F)c1)c1cccc(Oc2ccnc3[nH]c(=O)[nH]c23)c1 | 0.677
40 | 13 | 0.187 | O=C(Nc1cccc(SC(F)(F)F)c1)c1cccc(Oc2ccnc3[nH]c(=O)[nH]c23)c1 | 9.2
41 | – | > 100 | O=c1[nH]c2nccc(Oc3ccc(NS(=O)(=O)c4ccc(Cl)c(C(F)(F)F)c4)cc3)c2[nH]1 | –
42 | 23.9 | 0.69 | O=C(Nc1cccc(Oc2ccnc3[nH]c(=O)[nH]c23)c1)c1cc(Cl)cc(C(F)(F)F)c1 | 3.3
43 | 3.1 | 0.04 | CCC(C)(C)c1cccc(C(=O)Nc2cccc(Oc3ccnc4[nH]c(=O)[nH]c34)c2)c1 | –
44 | > 100 | > 10 | O=C(Nc1cccc(Oc2ccnc3[nH]c(=O)[nH]c23)c1)c1cccc(-n2ccnc2)c1 | 6.2

Row | IC50 [1] [µM] | IC50 [2] [µM] | Structure (SMILES) | GI50 [3] [µM]
45 | 10.3 | 0.195 | CC(C)(C)c1cccc(NC(=O)Nc2cccc(Oc3ccnc4[nH]c(=O)[nH]c34)c2)c1 | 12.9
46 | 4.8 | 0.4 | Cc1ccc(-n2nc(C(F)(F)F)cc2NC(=O)Nc2cccc(Oc3ccnc4[nH]c(=O)[nH]c34)c2)cc1 | 4.28
47 | 21.3 | 25 | O=c1[nH]c2nccc(Oc3cccc(NS(=O)(=O)c4cccc5ccccc45)c3)c2[nH]1 | 0.85
48 | – | 0.85 | O=c1[nH]c2nccc(Oc3ccc(NS(=O)(=O)c4ccccc4)cc3)c2[nH]1 | –
49 | > 100 | > 10 | Cc1ccc(Oc2ccnc3[nH]c(=O)[nH]c23)cc1NC(=O)c1cccc(OC(F)(F)F)c1 | –
50 | – | 15.9 | O=C(Nc1ccc(Oc2ccnc3[nH]c(=O)[nH]c23)cc1)c1ccc(Cl)c(C(F)(F)F)c1 | –
51 | 29.6 | 1.66 | O=c1[nH]c2nccc(Oc3cccc(NS(=O)(=O)c4ccccc4)c3)c2[nH]1 | 0.175
52 | 100 | 1.56 | O=C(Nc1cccc(Oc2ccnc3[nH]c(=O)[nH]c23)c1)c1cccc(Br)c1 | 0.907
53 | 94 | 11.3 | O=c1[nH]c2nccc(Oc3cccc(NS(=O)(=O)c4cccc(OC(F)(F)F)c4)c3)c2[nH]1 | 0.83
54 | > 100 | > 100 | CC(C)(C)c1cc(C(=O)Nc2cccc(Oc3ccnc4[nH]c(=O)[nH]c34)c2)n(Cc2ccccc2)n1 | –
55 | 20.4 | 0.057 | O=C(Nc1cccc(Oc2ccnc3[nH]c(=O)[nH]c23)c1)c1cccc(-n2cccc2)c1 | 1.1
56 | 14.6 | 0.048 | O=C(Nc1cccc(OC(F)(F)F)c1)c1cccc(Oc2ccnc3[nH]c(=O)[nH]c23)c1 | 2.4
57 | > 100 | > 10 | O=c1[nH]c2nccc(Oc3cccc(NCc4cccc(OC(F)(F)F)c4)c3)c2[nH]1 | 0.74
58 | 12.8 | > 10 | O=C(Cc1cccc(OC(F)(F)F)c1)Nc1cccc(Oc2ccnc3[nH]c(=O)[nH]c23)c1 | 29.4
59 | 42 | 0.74 | O=C(Nc1cccc(Oc2ccnc3[nH]c(=O)[nH]c23)c1)Nc1cc(C(F)(F)F)ccc1N1CCOCC1 | 16.7
60 | 17.8 | > 10 | O=C(Cc1cccc(C(F)(F)F)c1)Nc1cccc(Oc2ccnc3[nH]c(=O)[nH]c23)c1 | 25.7
61 | > 100 | > 100 | O=C(Nc1cccc(Oc2ccnc3[nH]c(=O)[nH]c23)c1)c1ccc2nsnc2c1 | 8.3
62 | > 100 | 0.24 | O=C(Nc1cc(Oc2ccnc3[nH]c(=O)[nH]c23)ccc1Cl)c1cccc(OC(F)(F)F)c1 | 35
63 | 0.83 | 0.128 | Cc1ccc(-n2nc(C(C)(C)C)cc2NC(=O)Nc2cccc(Oc3ccnc4[nH]c(=O)[nH]c34)c2)cc1 | 0.705
64 | 29 | 0.92 | O=C(Nc1cccc(Oc2ccnc3[nH]c(=O)[nH]c23)c1)c1cccc2ccccc12 | 23
65 | 28 | 0.124 | O=C(Nc1cccc(Oc2ccnc3[nH]c(=O)[nH]c23)c1)c1ccc(Cl)c(C(F)(F)F)c1 | 13.4
